# Results published in ChEMBL document CHEMBL1781954, “Synthesis and antitumor activity of novel pyrido[2,3-d][1,2,4]triazolo[4,3-a]pyrimidin-5-one derivatives” (Eur J Med Chem, 2011).
# System: MCF7
# Test: Cytotoxicity against human MCF7 cells assessed as inhibition of cell viability after 48 hrs by Sulforhodamine B assay
# Type: functional, cell-based
# Conditions: MCF7, 48 h
# Procedure, shortened: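 MCF7 cells seeded at 10⁴ cells/well and left 24 h to attach. Compounds in DMSO diluted with saline were added at 0, 1, 2.5, 5 and 10 (triplicate wells per dose). After 48 h at 37 °C in 5% CO₂, cells were fixed with trichloroacetic acid and stained 30 min with 0.4% SRB in 1% acetic acid. Bound dye was recovered in Tris-EDTA and read on an ELISA reader. IC50 was taken from surviving fraction versus concentration curves.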
row,SMILES,IC50
1,O=c1[nH]c(=S)[nH]c2nc(-c3ccccc3)cc(-c3ccc(Cl)cc3)c12,5.11 µg/mL
2,O=c1c2c(-c3ccc(Cl)cc3)cc(-c3ccccc3)nc2nc2[nH]nc(CCl)n12,11.7 µg/mL
3,CCc1n[nH]c2nc3nc(-c4ccccc4)cc(-c4ccc(Cl)cc4)c3c(=O)n12,14 µg/mL
4,O=c1c2c(-c3ccc(Cl)cc3)cc(-c3ccccc3)nc2nc2[nH]ncn12,21.6 µg/mL
5,Cc1ccc(-c2n[nH]c3nc4nc(-c5ccccc5)cc(-c5ccc(Cl)cc5)c4c(=O)n23)cc1,9.07 µg/mL
6,Cc1n[nH]c2nc3nc(-c4ccccc4)cc(-c4ccc(Cl)cc4)c3c(=O)n12,> 50 µg/mL
7,O=c1c2c(-c3ccc(Cl)cc3)cc(-c3ccccc3)nc2nc2[nH][nH]c(=S)n12,6.78 µg/mL
8,CSc1n[nH]c2nc3nc(-c4ccccc4)cc(-c4ccc(Cl)cc4)c3c(=O)n12,3.89 µg/mL
9,O=c1[nH][nH]c2nc3nc(-c4ccccc4)cc(-c4ccc(Cl)cc4)c3c(=O)n12,24.3 µg/mL
10,CCSc1n[nH]c2nc3nc(-c4ccccc4)cc(-c4ccc(Cl)cc4)c3c(=O)n12,5.2 µg/mL
11,CCOC(=O)CSc1n[nH]c2nc3nc(-c4ccccc4)cc(-c4ccc(Cl)cc4)c3c(=O)n12,4.5 µg/mL
12,O=c1c2c(-c3ccc(Cl)cc3)cc(-c3ccccc3)nc2nc2[nH]nc(-c3ccccc3)n12,9.22 µg/mL
13,O=c1c2c(-c3ccc(Cl)cc3)cc(-c3ccccc3)nc2nc2[nH]nc(SCc3ccccc3)n12,12.6 µg/mL
14,Nc1n[nH]c2nc3nc(-c4ccccc4)cc(-c4ccc(Cl)cc4)c3c(=O)n12,3.74 µg/mL
